Values belong to the compound of their own block, whether it stands above or below them. Activity calls are given as the source filed them. No cut-off for these calls is given here.
Key:
[1] = in vitro; conditions: human, MRC9 cells
[2] = target: Histone deacetylase 1 (Homo sapiens) (UniProt Q13547); test: Inhibition of HDAC1 in human MV4-11 cells assessed as acetylation of histone H3 incubated for 6 hrs by Western blot analysis; type: cell-based
How it was run: (§1)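 Protein was measured by BCA and run on a 4–20% SDS gel, then transferred to nitrocellulose and blocked in 5% milk. Primary antibodies were incubated overnight at 4 °C, with HSC70 as loading control. HRP secondaries were used with ECL detection.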

[3] = Cytotoxicity against human MRC9 cells assessed as reduction in cell growth incubated for 72 hrs by Cell titer-blue assay; type: toxicity, cell-based
[4] = target: T1, Protein deacetylase HDAC6 (Homo sapiens) (UniProt Q9UBN7); test: Inhibition of HDAC6 in human MV4-11 cells assessed as increase in acetylated alpha-tubulin incubated for 6 hrs by Western blot analysis; type: cell-based
T1 sequence (whole entry): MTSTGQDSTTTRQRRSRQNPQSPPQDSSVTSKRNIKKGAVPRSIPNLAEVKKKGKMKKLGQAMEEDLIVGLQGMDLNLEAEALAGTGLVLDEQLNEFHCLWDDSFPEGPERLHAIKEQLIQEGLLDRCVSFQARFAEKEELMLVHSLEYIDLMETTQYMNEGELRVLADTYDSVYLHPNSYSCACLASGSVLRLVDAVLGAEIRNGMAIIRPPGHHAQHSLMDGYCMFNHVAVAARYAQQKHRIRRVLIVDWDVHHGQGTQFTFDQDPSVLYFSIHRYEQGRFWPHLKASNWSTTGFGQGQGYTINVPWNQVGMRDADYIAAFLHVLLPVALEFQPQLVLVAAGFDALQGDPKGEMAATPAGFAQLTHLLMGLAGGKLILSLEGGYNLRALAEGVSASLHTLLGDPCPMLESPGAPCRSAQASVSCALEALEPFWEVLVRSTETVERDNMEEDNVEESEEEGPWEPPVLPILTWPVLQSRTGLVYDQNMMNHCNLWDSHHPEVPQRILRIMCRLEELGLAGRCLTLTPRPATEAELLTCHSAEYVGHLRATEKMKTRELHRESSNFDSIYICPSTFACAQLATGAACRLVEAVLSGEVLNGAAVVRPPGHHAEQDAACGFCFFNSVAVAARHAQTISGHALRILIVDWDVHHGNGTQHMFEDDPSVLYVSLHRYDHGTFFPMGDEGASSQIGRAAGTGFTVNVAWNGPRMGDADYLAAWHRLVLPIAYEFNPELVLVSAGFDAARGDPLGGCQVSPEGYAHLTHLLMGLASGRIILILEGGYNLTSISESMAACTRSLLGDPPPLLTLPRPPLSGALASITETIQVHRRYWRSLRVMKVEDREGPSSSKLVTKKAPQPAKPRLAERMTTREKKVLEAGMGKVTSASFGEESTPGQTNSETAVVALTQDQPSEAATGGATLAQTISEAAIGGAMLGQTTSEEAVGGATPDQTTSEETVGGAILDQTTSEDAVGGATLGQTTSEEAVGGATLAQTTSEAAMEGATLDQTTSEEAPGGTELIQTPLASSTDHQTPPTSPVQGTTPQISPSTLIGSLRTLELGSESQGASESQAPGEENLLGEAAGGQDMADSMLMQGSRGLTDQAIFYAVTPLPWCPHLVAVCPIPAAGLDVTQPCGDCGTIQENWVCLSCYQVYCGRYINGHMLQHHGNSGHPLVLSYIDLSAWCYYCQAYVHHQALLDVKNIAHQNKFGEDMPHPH
How it was run: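 Protein quantified by BCA, run on 4–20% SDS gel, blotted to nitrocellulose. Probed overnight at 4 °C for acetylated α-tubulin and acetylated H3 (Lys18), HSC70 as loading control. HRP secondaries, ECL detection.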

[5] = tested on: MV4-11; test: Induction of apoptosis in human MV4-11 cells at 0.5 uM assessed as increase in cleaved caspase-3 level measured after 6 hrs by Western blot analysis
[6] = tested on: MV4-11; test: Induction of apoptosis in human MV4-11 cells at 0.5 uM assessed as increase in cleaved caspase-3 level measured after 6 hrs by Western blot analysis; type: functional, cell-based
How it was run: as §1

[7] = tested on: MV4-11; test: Induction of apoptosis in human MV4-11 cells assessed as viable cells at 0.25 uM measured after 18 hrs by Annexin V-FITC/propidium iodide staining based FACS flow cytometry (reference value: 83.23%); type: functional; conditions: read-out: Activity
[8] = tested on: MV4-11; test: Induction of apoptosis in human MV4-11 cells assessed as early apoptotic cells at 1 uM measured after 18 hrs by Annexin V-FITC/propidium iodide staining based FACS flow cytometry (reference value: 2.23%); type: functional
[9] = target: T1, Protein deacetylase HDAC6 (Homo sapiens); test: Binding affinity to HDAC6 (unknown origin) assessed as residence time
[10] = tested on: MV4-11; test: Induction of apoptosis in human MV4-11 cells assessed as late apoptotic cells at 4 uM measured after 18 hrs by Annexin V-FITC/propidium iodide staining based FACS flow cytometry (reference value: 7.49%); type: functional
[11] = tested on: MV4-11; test: Induction of apoptosis in human MV4-11 cells assessed as viable cells at 4 uM measured after 18 hrs by Annexin V-FITC/propidium iodide staining based FACS flow cytometry (reference value: 83.23%); type: functional; conditions: read-out: Activity
[12] = tested on: MV4-11; test: Induction of apoptosis in human MV4-11 cells assessed as early apoptotic cells at 4 uM measured after 18 hrs by Annexin V-FITC/propidium iodide staining based FACS flow cytometry (reference value: 2.23%); type: functional
[13] = target: T1, Protein deacetylase HDAC6 (Homo sapiens); test: Inhibition of HDAC6 in human HeLa cells assessed as increase in acetylated alpha tubulin level incubated for 6 hrs by immunofluorescent assay; type: cell-based
How it was run: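 HeLa cells (DMEM, 10% FBS, 37 °C, 5% CO2) seeded subconfluent; inhibitor added after 24 h, increasing doses for 6 h. Fixed in 4% formaldehyde, permeabilised with 1% Triton X-100, blocked in 5% BSA. Stained for acetylated α-tubulin and acetylated histone H3 (Lys18), DAPI counterstain. Intensity from imaging, n = 3, two-way ANOVA with Tukey test.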

[14] = tested on: MV4-11; test: Induction of apoptosis in human MV4-11 cells assessed as late apoptotic cells at 1 uM measured after 18 hrs by Annexin V-FITC/propidium iodide staining based FACS flow cytometry (reference value: 7.49%); type: functional
[15] = tested on: MV4-11; test: Induction of apoptosis in human MV4-11 cells assessed as early apoptotic cells at 0.25 uM measured after 18 hrs by Annexin V-FITC/propidium iodide staining based FACS flow cytometry (reference value: 2.23%); type: functional
[16] = tested on: MV4-11; test: Induction of apoptosis in human MV4-11 cells assessed as viable cells at 0.5 uM measured after 18 hrs by Annexin V-FITC/propidium iodide staining based FACS flow cytometry (reference value: 83.23%); type: functional; conditions: read-out: Activity
[17] = tested on: MV4-11; test: Induction of apoptosis in human MV4-11 cells assessed as late apoptotic cells at 0.5 uM measured after 18 hrs by Annexin V-FITC/propidium iodide staining based FACS flow cytometry (reference value: 7.49%); type: functional
[18] = tested on: MV4-11; test: Induction of apoptosis in human MV4-11 cells assessed as late apoptotic cells at 2 uM measured after 18 hrs by Annexin V-FITC/propidium iodide staining based FACS flow cytometry (reference value: 7.49%); type: functional
[19] = tested on: MV4-11; test: Induction of apoptosis in human MV4-11 cells assessed as early apoptotic cells at 2 uM measured after 18 hrs by Annexin V-FITC/propidium iodide staining based FACS flow cytometry (reference value: 2.23%); type: functional
[20] = tested on: MV4-11; test: Induction of apoptosis in human MV4-11 cells assessed as viable cells at 2 uM measured after 18 hrs by Annexin V-FITC/propidium iodide staining based FACS flow cytometry (reference value: 83.23%); type: functional; conditions: read-out: Activity
[21] = tested on: MV4-11; test: Induction of apoptosis in human MV4-11 cells at 0.5 uM assessed as increase in cleaved PARP-1 level measured after 6 hrs by Western blot analysis; type: functional, cell-based
How it was run: as §1

[22] = tested on: MV4-11; test: Induction of apoptosis in human MV4-11 cells assessed as late apoptotic cells at 0.25 uM measured after 18 hrs by Annexin V-FITC/propidium iodide staining based FACS flow cytometry (reference value: 7.49%); type: functional
[23] = tested on: MV4-11; test: Induction of apoptosis in human MV4-11 cells assessed as early apoptotic cells at 0.5 uM measured after 18 hrs by Annexin V-FITC/propidium iodide staining based FACS flow cytometry (reference value: 2.23%); type: functional

Sequence of Histone deacetylase 1 (Homo sapiens) (Q13547 whole entry): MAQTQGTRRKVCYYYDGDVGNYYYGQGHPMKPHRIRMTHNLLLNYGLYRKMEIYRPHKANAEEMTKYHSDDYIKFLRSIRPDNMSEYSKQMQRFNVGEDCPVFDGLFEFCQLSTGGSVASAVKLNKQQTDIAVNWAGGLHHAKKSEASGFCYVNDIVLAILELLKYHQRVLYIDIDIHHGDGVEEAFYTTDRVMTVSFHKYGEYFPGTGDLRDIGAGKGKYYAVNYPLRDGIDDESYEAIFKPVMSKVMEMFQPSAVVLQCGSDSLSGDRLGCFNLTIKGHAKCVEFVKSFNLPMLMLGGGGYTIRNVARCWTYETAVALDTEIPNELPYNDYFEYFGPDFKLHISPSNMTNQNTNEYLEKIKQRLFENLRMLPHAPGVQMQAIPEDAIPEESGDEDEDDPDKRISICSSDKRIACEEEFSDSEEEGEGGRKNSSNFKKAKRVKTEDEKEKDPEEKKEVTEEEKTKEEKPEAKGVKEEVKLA

IC50 at 72 h [1]: > 15 µM
SMILES: O=C(NO)c1ccc(CN(C2CC2)S(=O)(=O)c2c(F)c(F)cc(F)c2F)cc1

IC50 at 72 h [1]: > 20 µM
SMILES: O=C(NO)c1ccc(CN(C2CC2)S(=O)(=O)c2c(F)c(F)c(F)c(F)c2F)cc1

IC50 at 72 h [1]: > 20 µM
SMILES: O=C(NO)c1ccc(CN(C2CC2)S(=O)(=O)c2c(F)cc(F)c(Cl)c2F)cc1

IC50 at 72 h [1]: > 30 µM
SMILES: O=C(NO)c1ccc(CN(C2CC2)S(=O)(=O)c2c(F)c(F)c(Cl)c(F)c2F)cc1

IC50 at 72 h [1]: > 50 µM
SMILES: O=C(NO)c1ccc(CN(C2CC2)S(=O)(=O)c2c(F)c(Cl)c(F)c(Cl)c2F)cc1

TIME [9]: 0.386 h | inhibition [13]: Active | inhibition [4]: Active | IC50 at 72 h [1]: > 20 µM
SMILES: O=C(NO)c1ccc(CN(C2CC2)S(=O)(=O)c2cc(F)c(F)c(F)c2F)cc1
Activity [5]: Active | Activity [6]: Active | viability at 0.25 µM [7]: 70.6% | Activity [8]: 18.12% | Activity [10]: 19.18% | viability at 4 µM [11]: 7.61% | Activity [12]: 24.37% | Activity [14]: 22.3% | Activity [15]: 6.73% | viability at 0.5 µM [16]: 49.5% | Activity [17]: 17.58% | Activity [18]: 19.6% | Activity [19]: 24.39% | viability at 2 µM [20]: 8.34% | Activity [21]: Active | Activity [22]: 13.93% | Activity [23]: 15.26%

Further lines, the compound ahead of its results:

SMILES: O=C(CCCCCCNC(=O)c1cnc(N(c2ccccc2)c2ccccc2)nc1)NO [RICOLINOSTAT]
IC50 at 72 h [1]: > 20 µM

SMILES: CC(C)N(Cc1ccc(C(=O)NO)cc1)S(=O)(=O)c1c(F)c(F)c(F)c(F)c1F
IC50 at 72 h [1]: > 10 µM

SMILES: O=C(NO)c1ccc(CN(C2CC2)S(=O)(=O)c2cc(F)c(F)c(F)c2)cc1
IC50 at 72 h [1]: > 25 µM

SMILES: O=C(NO)c1ccc(CN(C2CC2)S(=O)(=O)c2ccc(F)cc2)cc1
IC50 at 72 h [1]: > 50 µM

SMILES: O=C(CCCCCCNC(=O)c1cnc(N(c2ccccc2)c2ccccc2Cl)nc1)NO [CITARINOSTAT]
inhibition [2]: Active | IC50 at 72 h [3]: > 30 µM | inhibition [4]: Active | IC50 at 72 h [1]: > 30 µM

SMILES: O=C(NO)c1ccc(CNS(=O)(=O)c2c(F)c(F)c(F)c(F)c2F)cc1
IC50 at 72 h [1]: > 25 µM

SMILES: CN(Cc1ccc(C(=O)NO)cc1)S(=O)(=O)c1c(F)c(F)c(F)c(F)c1F
IC50 at 72 h [1]: > 30 µM

SMILES: O=C(NO)c1ccc(CNC(=O)c2c(F)c(F)c(F)c(F)c2F)cc1
IC50 at 72 h [1]: > 50 µM

SMILES: O=C(NO)c1ccc(CN(C2CC2)S(=O)(=O)c2c(F)cc(F)cc2F)cc1
IC50 at 72 h [1]: > 20 µM

SMILES: O=C(NO)c1cccc(CN(C2CC2)S(=O)(=O)c2c(F)c(F)c(F)c(F)c2F)c1
IC50 at 72 h [1]: > 50 µM
